The species named for test [1] is Homo sapiens. Kind of test: Evaluated for the inhibition of platelet aggregation at dose of 100 uM. Format: functional. The procedure, abridged: (§1)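 Human platelet-rich plasma from citrated blood of volunteers who had taken no drugs for at least 10 days, adjusted to 300 000 platelets/μL with platelet-poor plasma. Compound added in PEG 300, then 8 min at 37 °C and 2 min equilibration with stirring at 1200 rpm. Collagen added to trigger aggregation. Maximum rise in light transmission measured within 1–2.5 h of the blood draw; % inhibition calculated against control.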

The species entered for test [2] is Homo sapiens. The test can be described thus: Evaluated for the inhibition of platelet aggregation at dose of 20 uM. The test is classed as functional. The procedure, abridged:
as §1

The species entered for test [3] is Homo sapiens. The test can be described thus: Evaluated for the inhibition of serotonin release from platelets at dose of 100 uM. Format: functional. The procedure, abridged: (§2)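 Human platelet-rich plasma at 300 000 platelets/μL, loaded with [3H]5-HT (0.5 μM final, 50 μCi/μmol) for 30 min at room temperature. Compound added in PEG 300 and incubated 10 min at 37 °C, then stirred with collagen (1.6 μL/mL final) for 5 min. Reaction stopped with EDTA and samples centrifuged. Supernatant radioactivity counted by scintillation; % inhibition calculated against vehicle-treated plasma.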

In test [4] the test system is Rattus norvegicus. Kind of test: Evaluated for the percentage inhibition by adjuvant arthritis test at a dose of 100 mg/kg administarted perorally; Inactive. The test is classed as functional, organism-based. Details: dose 100 mg/kg.
The species entered for test [5] is Homo sapiens. Kind of test: Evaluated for the inhibition of serotonin release from platelets at dose of 20 uM. Format: functional. Put shortly: as §2
Test [6] is filed under the species Homo sapiens. The test can be described thus: percent inhibition of serotonin release from platelets at a concentration of 100 uM. Format: functional. Put shortly: (§3)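 Human platelet-rich plasma at 300 000/μL, loaded with [3H]5-HT (0.5 μM final) for 30 min at room temperature. Compound in PEG 300 incubated 10 min at 37 °C, then stirred with collagen (1.6 μL/mL final) for 5 min and stopped with EDTA. After centrifugation, supernatant radioactivity was counted by scintillation. Percent inhibition calculated against vehicle-treated plasma.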

Test [7] is filed under the species Homo sapiens. Kind of test: percent inhibition of serotonin release from platelets at a concentration of 20 uM. Format: functional. Put shortly: as §3
For test [8], the species on record is Homo sapiens. Kind of test: Percent inhibition of collagen-induced platelet aggregation at a concentration of 100 uM. The test is classed as functional. The procedure, abridged: (§4)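 Human platelet-rich plasma from drug-free volunteers (citrated blood, 450 g spin), adjusted to 300 000 platelets/μL with platelet-poor plasma. Compound in PEG 300 preincubated 8 min at 37 °C, then 2 min equilibration with stirring at 1200 rpm. Aggregation triggered with collagen; maximum rise in light transmission read by aggregometer. Percent inhibition calculated against control. Runs done 1–2.5 h after blood draw.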

For test [9], the species on record is Homo sapiens. Kind of test: Percent inhibition of collagen-induced platelet aggregation at a concentration of 20 uM. Format: functional. Put shortly:
as §4

Test [10] has as its system Rattus norvegicus. The test can be described thus: Evaluated for the percentage inhibition by adjuvant arthritis test at a dose of 50 mg/kg administarted perorally. The note with it: route oral. Format: functional.
The subject of test [11] is Rattus norvegicus. The test can be described thus: Evaluated for the percentage inhibition by adjuvant arthritis test at a dose of 50 mg/kg administarted perorally; Inactive. Format: functional, organism-based. The arrangement: dose 50 mg/kg.
For test [12], the system named is Rattus norvegicus. The test can be described thus: Evaluated for the percentage inhibition by adjuvant arthritis test at a dose of 25 mg/kg administarted perorally; Inactive. The test is classed as functional, organism-based. Details: dose 25 mg/kg.

The source made the active and inactive calls. The calls are words filed in the database; no cut-off is given here.

For “2-{5-[3-(4-Methyl-benzoyl)-Ferrocenoyl]-cyclopenta-1,3-dienyl}-acetamide”, the inhibition (commonly how much of the control response was suppressed) in the test filed under Homo sapiens [1] was 15%; in the test filed under Homo sapiens [2] it was 4%; in the test listed under Homo sapiens [3] it was 34%; in the test filed under Homo sapiens [5], 0%. Further, the inhibition result in the test on Rattus norvegicus [4] is “inactive”.

As to “calcium salt of 4-Ferrocenoyl-1-methyl-1H-pyrrole-2-acetate”, the inhibition was 3% in the test filed under Homo sapiens [1], 2% in the test listed under Homo sapiens [2], 12% in the test listed under Homo sapiens [3] and 10% in the test filed under Homo sapiens [5]. Besides, the inhibition entry in the test with Rattus norvegicus [4] is “inactive”.

As to `Cc1ccc(C(=O)c2ccc(CC(=O)O)n2C)cc1` [TOLMETIN], the inhibition at 100 µM in the test listed under Homo sapiens [6] turned out to be 88%; in the test filed under Homo sapiens [8] it was 85%. Moreover, the values for the inhibition at 20 µM in the test filed under Homo sapiens [7] and in the test filed under Homo sapiens [9] were 90% and 74%, respectively. Besides, in the test with Rattus norvegicus [10], the inhibition in vivo – broadly, how much of the control response was suppressed – at 50 mg/kg was 34%.

`CC(C(=O)O)c1ccc(-c2ccccc2)c(F)c1` (stereo unspecified) [FLURBIPROFEN]: the inhibition at 100 µM in the test listed under Homo sapiens [6] is 90%; in the test filed under Homo sapiens [8], 89%. Moreover, the inhibition at 20 µM in the test filed under Homo sapiens [7] came out at 86%; in the test filed under Homo sapiens [9], 88%. Moreover, the inhibition in vivo at 50 mg/kg in the test with Rattus norvegicus [10] was 55%.

For the molecule “(3-Ferrocenoyl-cyclopenta-2,4-dienyl)-acetic acid”, the inhibition in the test filed under Homo sapiens [1] was determined as 6%; in the test filed under Homo sapiens [2], 5%; in the test filed under Homo sapiens [3], 16%; in the test listed under Homo sapiens [5], 0%. In the test on Rattus norvegicus [4], the inhibition result was “inactive”.

For `O=C(O)CCC(=O)c1ccc(-c2ccccc2)cc1` [FENBUFEN], in the test on Rattus norvegicus [10], the inhibition in vivo at 50 mg/kg is 71%.

For the molecule “2-[2-(3-Cyclopenta-2,4-dienylmethyl-Ferrocenoyl)-2-oxo-ethyl]-benzoic acid”, the inhibition in the test filed under Homo sapiens [1] stood at 28%; in the test listed under Homo sapiens [2], 7%; in the test filed under Homo sapiens [3] it was 0%; in the test filed under Homo sapiens [5], 3%. The inhibition entry with Rattus norvegicus [11] was “inactive”.

“4-(3-Ferrocenoyl-cyclopenta-2,4-dienyl)-4-oxo-butyric acid”: the inhibition in the test listed under Homo sapiens [1] was found to be 8%; in the test filed under Homo sapiens [2], 0%; in the test filed under Homo sapiens [3], 64%; in the test listed under Homo sapiens [5], 29%. The inhibition entry with Rattus norvegicus [12] was “inactive”.

As to “4-Ferrocenoyl-1-methyl-1H-pyrrole-2-acetate”, the inhibition in the test listed under Homo sapiens [1] turned out to be 27%; in the test listed under Homo sapiens [2], 20%; in the test filed under Homo sapiens [3], 60%; in the test filed under Homo sapiens [5], 32%. The inhibition entry in the test on Rattus norvegicus [11] is “inactive”.

Consider “Methyl 5-Ferrocenoyl-1-methyl-1H-pyrrole-2-acetate”, for which the inhibition in the test filed under Homo sapiens [1] was 6%; in the test filed under Homo sapiens [2], 0%; in the test listed under Homo sapiens [3], 0%; in the test filed under Homo sapiens [5], 3%. The inhibition result in the test with Rattus norvegicus [4] is “inactive”.

Take “[3-(Cyclopenta-2,4-ferrocenoyl)-4-(4-methyl-benzoyl)-cyclopenta-1,3-dienyl]-acetic acid”: the inhibition in the test listed under Homo sapiens [1] was found to be 6%; in the test listed under Homo sapiens [2] it was 2%; in the test listed under Homo sapiens [3], 23%; in the test listed under Homo sapiens [5], 0%. The inhibition result in the test on Rattus norvegicus [4] was “inactive”.

Source of the values: ChEMBL document CHEMBL1122327, “Replacement of aromatic or heteroaromatic groups in nonsteroidal antiinflammatory agents with the ferrocene group” (1983).
